Laboratory results from the array DNA melting data of Ke et al. (doi:10.1101/2024.01.08.574731).

Key:
[1] = melting temperature; fluorescence melt of hairpins on a sequencing array, two-state fit, raised by 9.35 °C to match UV melts; settings: sodium 0.088 M
Procedure, shortened: (§1)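 Hairpins were imaged by Cy3 fluorescence on a sequenced MiSeq flow cell with annealed Cy3 and quencher oligos, in 50 mM Na-HEPES pH 8.0, 25 mM NaCl, in 2.5 °C steps up to 60 °C. Bootstrapped two-state fits of normalised signals gave melting temperature and folding enthalpy. Four replicates were combined by inverse variance, and fitted temperatures were raised by 9.35 °C to match UV melts.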

[2] = folding enthalpy; higher = less favourable; fluorescence melt of hairpins on a sequencing array, two-state fit; settings: sodium 0.088 M
Procedure, shortened: as §1

Sequence | Tm [1] [°C] | folding enthalpy [2] [kcal/mol]
GTGAAGGGAAACCTCCAC (((.(((....))).))) | 38.5 | -19.9
GTGAAGTCGAAAGACCAC (((..(((....)))))) | 38.3 | -23.9
GTGAATCGAAAGATGCAC (((.(((....))).))) | 50.3 | -31.4
GTGACAGCGAAAGCTCAC (((..(((....)))))) | 41.4 | -21.6
GTGACCCCGAAAGGGCAC (((..(((....)))))) | 50.8 | -24.9
GTGACCCGAAAGGGCCAC (((.(((....))).))) | 59.5 | -41
GTGACCGAAAGGTATCAC ((((((....)))..))) | 39.7 | -14.8
GTGACCGAAAGGTCCAC ((((((....))).))) | 47.1 | -11.3
GTGACCGAAAGGTTGCAC ((((((....)))..))) | 42.2 | -13.8
GTGACCGGAAACGGTCGC (.(((((....))))).) | 63.5 | -19.9
GTGACTACGAAAGTACAC (((..(((....)))))) | 29.3 | -6.75
GTGACTCGAAAGAGACAC (((.(((....))).))) | 54.3 | -32.1
GTGACTGCGAAAGCACAC (((..(((....)))))) | 38.8 | -8.82
GTGACTGGAAACGGTCAC (((((.(....).))))) | 53.2 | -49.6
GTGAGATCGAAAGATCAC (((..(((....)))))) | 45.6 | -17.6
GTGAGCCCGAAAGGGCAC (((..(((....)))))) | 52.5 | -11.2
GTGAGCGAAAGCTCCCAC ((((((....)))..))) | 36.4 | -8.27
GTGAGCGAAAGCTGACAC ((((((....)))..))) | 41.2 | -16.6
GTGAGCGAAAGCTGGCAC ((((((....)))..))) | 43 | -9
GTGAGCGAAAGCTTCCAC ((((((....)))..))) | 28.7 | -15.2
GTGAGCGAAAGCTTGCAC ((((((....)))..))) | 51.4 | -7.82
GTGAGGCGAAAGCCCAC (((.(((....)))))) | 61.8 | -18.4
GTGAGGGAAACCTCAC ((((((....)))))) | 60.2 | -31.7

Sequence | Tm [1] [°C] | folding enthalpy [2] [kcal/mol]
GTGAGGGGAAACCCTTGC (..((((....))))..) | 38.7 | -16.4
GTGAGGGGAAACTCTCAC (((((.(....).))))) | 49.4 | -32
GTGAGGTCGAAAGACCAC (((..(((....)))))) | 48.9 | -13
GTGAGTACGAAAGTACAC (((..(((....)))))) | 42.2 | -16.3
GTGAGTCGAAAGACCCAC (((.(((....))).))) | 49.3 | -29.4
GTGAGTGGAAACACCCAC (((.(((....))).))) | 43.2 | -31.4
GTGAGTGGAAACGCTTAC ((.((.(....).)).)) | 33.1 | -16.2
GTGATCACGAAAGTGCAC (((..(((....)))))) | 30.7 | -12.5
GTGATCGAAAGATAGCAC ((((((....)))..))) | 28.3 | -15.6
GTGATCGAAAGATCCAC ((((((....))).))) | 43.9 | -13.3
GTGATCGAAAGATCCCAC ((((((....)))..))) | 32.4 | -10.7
GTGATCGAAAGATTCAC ((((((....))).))) | 43.4 | -24.1
GTGATCGGAAACAATCAC (((((.(....).))))) | 36.3 | -32.9
GTGATGCGAAAGCAACAC (((.(((....))).))) | 56.4 | -33.4
GTGATGCGAAAGCACCAC (((.(((....))).))) | 54.2 | -29.2
GTGATGGGAAACCACCAC (((.(((....))).))) | 42.3 | -29.7
GTGATGGGAAACCGTTAC ((.(.((....)).).)) | 31 | -18.6
GTGATTCGAAAGAACCAC (((.(((....))).))) | 44.8 | -33.2
GTGATTGAAAAATCAC ((((((....)))))) | 51.7 | -29.5
GTGCAAACGAAAGTTCAC (((..(((....)))))) | 33.2 | -7.78
GTGCAACCGAAAGGTCAC (((..(((....)))))) | 40.1 | -16.6
GTGCAACGAAAGTTCCAC (((.(((....))).))) | 38.1 | -10.3
GTGCAAGGAAACCTGCAC (((((.(....).))))) | 51.4 | -35.9

Sequence | Tm [1] [°C] | folding enthalpy [2] [kcal/mol]
GTGCAAGGAAACTTACAC (((.(((....))).))) | 34.8 | -21.5
GTGCAAGGAAACTTGCAC (((((((....))))))) | 65.8 | -31.8
GTGCAAGGAAACTTGTAC ((.((((....)))).)) | 45 | -32.5
GTGCAATCGAAAGATCAC (((..(((....)))))) | 30 | -14
GTGCACACGAAAGTGCAC (((..(((....)))))) | 60 | -30.8
GTGCACCCGAAAGGGCAC (((..(((....)))))) | 52.1 | -23.9
GTGCACGAAAGTGCCAC ((((((....))).))) | 54.5 | -8.14
GTGCACGAAAGTGGGCAC ((((((....)))..))) | 52.6 | -22.6
GTGCACGAAAGTGGTCAC ((((((....)))..))) | 40.2 | -15.9
GTGCACGGAAACATGCAC (((((.(....).))))) | 47.9 | -34.6
GTGCACGGAAACGTGTGC (..((((....))))..) | 50.2 | -27.7
GTGCAGGAAACTGCAC ((((((....)))))) | 68.2 | -35.9
GTGCAGGCGAAAGCCCAC (((..(((....)))))) | 48.9 | -10.8
GTGCAGGGAAACCTGTAC ((.((((....)))).)) | 49.6 | -36.1
GTGCAGGGAAACTTGCAC (((((.(....).))))) | 52.5 | -40.7
GTGCATCGAAAGATTCAC (((.(((....))).))) | 43.4 | -30.1
GTGCATGCGAAAGCACAC (((..(((....)))))) | 46.3 | -12.2
GTGCATGGAAACATGCGC (.(((((....))))).) | 56.9 | -21.5
GTGCATGGAAACATGTAC ((.((((....)))).)) | 48.7 | -31.7
GTGCATGGAAACGTGTAC ((.((.(....).)).)) | 38.6 | -17.6
GTGCCACCGAAAGGTCAC (((..(((....)))))) | 50.5 | -9.49
GTGCCAGGAAACTGGCGC (.(((((....))))).) | 62 | -22.8
GTGCCAGGAAACTGGTAC ((.((((....)))).)) | 53.8 | -29.9

Sequence | Tm [1] [°C] | folding enthalpy [2] [kcal/mol]
GTGCCCGGAAACGAGCAC ((((.((....)).)))) | 52.8 | -41.2
GTGCCCGGAAACGGACAC (((.(((....))).))) | 53.8 | -50.2
GTGCCGCGAAAGCGACAC (((.(((....))).))) | 65.7 | -34.4
GTGCCGCGAAAGCGCAC (((.(((....)))))) | 69 | -21.1
GTGCCTGGAAACAAGCAC ((((.((....)).)))) | 42.7 | -24.6
GTGCCTGGAAACAGGCGC (.(((((....))))).) | 65 | -20.3
GTGCGACGAAAGTCCCAC (((.(((....))).))) | 47.4 | -30.8
GTGCGACGAAAGTCTCAC (((.(((....))).))) | 50.5 | -41.1
GTGCGAGGAAACTCACAC (((.(((....))).))) | 45.8 | -34.2
GTGCGAGGAAACTCGTAC ((.((((....)))).)) | 53.4 | -31.6
GTGCGCGAAAGCGCTCAC ((((((....)))..))) | 40.4 | -7.75
GTGCGCGAAAGCGGACAC ((((((....)))..))) | 63.7 | -11.1
GTGCGCGGAAACGCACAC (((.(((....))).))) | 65.5 | -19.2
GTGCGCGGAAACGTGCGC (.((.((....)).)).) | 59 | -25.9
GTGCGGCGAAAGCCCAC (((.(((....)))))) | 57.6 | -20.7
GTGCGGCGAAAGCCTCAC (((.(((....))).))) | 53.8 | -29.4
GTGCGGGCGAAAGCCCAC (((..(((....)))))) | 62.1 | -10.3
GTGCGGGGAAACCCACAC (((.(((....))).))) | 51.6 | -37.9
GTGCGGGGAAACCCGTAC ((.((((....)))).)) | 59.1 | -27.4
GTGCGTGGAAACACGTGC (..((((....))))..) | 51.5 | -18.4
GTGCTAACGAAAGTTCAC (((..(((....)))))) | 25.4 | -7.2
GTGCTACGAAAGTATCAC (((.(((....))).))) | 44.6 | -35.5
